Experimental data taken from ChEMBL document CHEMBL1137704, “Photodynamic inactivation of Candida albicans sensitized by tri- and tetra-cationic porphyrin derivatives” (Eur J Med Chem, 2009).
Activity calls are given as the source filed them. The rule behind the calls is not given here.

How the values were obtained:
Candida albicans [1] = experiment: Phototoxicity against Candida albicans PC31 in PBS at 10^6 CFU/ml cellular density assessed as cellular inactivation at 5 uM after 30 mins irradiated with visible light for 5 mins; format: functional
Procedure, shortened: (§1)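 Overnight stationary-phase cells in 10 mM PBS pH 7.0 (2 mL) were dark-incubated with porphyrin for 30 min at 37 °C, then exposed to a 150 W slide-projector lamp filtered through 2.5 cm of water. Dark and light-only controls were included. Survivors were counted as CFU after serial dilution, plating in triplicate on Sabouraud agar and ~48 h at 37 °C. Three separate experiments.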

Candida albicans [2] = experiment: Phototoxicity against Candida albicans PC31 in PBS at 10^6 CFU/ml cellular density assessed as cellular inactivation at 5 uM after 30 mins irradiated with visible light for 30 mins; format: functional; procedure, shortened: as §1
Candida albicans [3] = experiment: Drug uptake in Candida albicans PC31 at 10^6 CFU/ml cellular density assessed per 10^6 cells at 5 uM after 30 mins by fluorescence emission analysis; format: ADME, organism-based; conditions: in vivo, 0.5 h
Procedure, shortened: (§2)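 Stationary-phase yeast (overnight Sabouraud broth, 37 °C) washed into 10 mM PBS pH 7.0, 2 mL suspensions incubated with sensitizer in the dark at 37 °C. Cells pelleted, resuspended in 2% aqueous SDS, kept overnight at 4 °C, sonicated 30 min. Porphyrin quantified by fluorescence (exc 418, em 650 nm) against SDS calibration standards, normalized to total cell number. Three separate experiments.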

Candida albicans [4] = experiment: Drug uptake in Candida albicans PC31 at 10^8 CFU/ml cellular density assessed per 10^6 cells at 5 uM after 30 mins by fluorescence emission analysis; format: ADME, organism-based; conditions: in vivo, 0.5 h; procedure, shortened: as §2
Candida albicans [5] = experiment: Drug uptake in Candida albicans PC31 at 10^7 CFU/ml cellular density assessed per 10^6 cells at 5 uM after 30 mins by fluorescence emission analysis; format: ADME, organism-based; conditions: in vivo, 0.5 h; procedure, shortened: as §2
Candida albicans [6] = experiment: Phototoxicity against Candida albicans PC31 in PBS at 10^7 CFU/ml cellular density assessed as cellular inactivation at 5 uM after 30 mins irradiated with visible light for 30 mins; format: functional; procedure, shortened: as §1
Candida albicans [7] = experiment: Drug uptake in Candida albicans PC31 at 10^6 CFU/ml cellular density assessed per 10^6 cells at 1 uM after 30 mins by fluorescence emission analysis; format: ADME, organism-based; conditions: in vivo, 0.5 h; procedure, shortened: as §2
Candida albicans [8] = experiment: Phototoxicity against Candida albicans PC31 in PBS at 10^6 CFU/ml cellular density at 5 uM after 30 mins in dark at 37 deg C; format: functional, organism-based; procedure, shortened: as §1
Candida albicans [9] = experiment: Phototoxicity against Candida albicans PC31 in PBS at 10^6 CFU/ml cellular density pretreated for 30 mins irradiated with visible light for 15 mins; format: functional, organism-based; procedure, shortened: as §1

Row | Structure (SMILES) | Activity (Candida albicans [1]) [%] | Activity (Candida albicans [2]) | Drug uptake (Candida albicans [3]) [nmol] | Drug uptake (Candida albicans [4]) [nmol] | Drug uptake (Candida albicans [5]) [nmol] | Activity (Candida albicans [6]) [%] | Drug uptake (Candida albicans [7]) [nmol] | Activity (Candida albicans [8]) | Activity (Candida albicans [9])
1 | C[N+](C)(C)c1ccc(-c2c3nc(c(-c4ccc([N+](C)(C)C)cc4)c4ccc([nH]4)c(-c4ccc([N+](C)(C)C)cc4)c4nc(c(-c5ccc(C(F)(F)F)cc5)c5ccc2[nH]5)C=C4)C=C3)cc1.[I-].[I-].[I-] | 99.99 | >99.9994% | 1.48 | 0.01 | 0.12 | 99.9 | 0.32 | – | –
2 | O=S(=O)([O-])c1ccc(-c2c3nc(c(-c4ccc(S(=O)(=O)[O-])cc4)c4ccc([nH]4)c(-c4ccc(S(=O)(=O)[O-])cc4)c4ccc([nH]4)c(-c4ccc(S(=O)(=O)[O-])cc4)c4nc2C=C4)C=C3)cc1.[Na+].[Na+].[Na+].[Na+] | – | inactive | – | – | – | – | 0.03 | inactive | Dose-dependent effect
